The M2OR odorant receptor database
Substitutions are numbered along the chain they refer to.

Columns and labels:
Settings in all cases: stereoisomer not certain
OR51B5 (Homo sapiens) = target: T1, OR51B5 (Homo sapiens) (UniProt Q9H339)
T1 sequence (whole entry): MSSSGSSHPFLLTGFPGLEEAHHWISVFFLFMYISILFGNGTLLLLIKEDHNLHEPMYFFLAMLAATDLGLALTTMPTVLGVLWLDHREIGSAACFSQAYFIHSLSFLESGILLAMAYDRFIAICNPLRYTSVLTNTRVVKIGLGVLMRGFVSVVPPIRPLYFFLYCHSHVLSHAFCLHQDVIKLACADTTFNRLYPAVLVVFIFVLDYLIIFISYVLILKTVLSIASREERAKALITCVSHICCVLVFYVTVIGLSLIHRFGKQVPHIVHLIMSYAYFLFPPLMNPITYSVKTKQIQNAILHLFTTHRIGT
Method in brief: (§1)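 Values were gathered from published papers (main text and supplementary material), with extra details requested from the original authors when needed, and checked for typos and inconsistencies. Each receptor–molecule pair is called responsive (active) if the original authors judged the measured signal statistically different from baseline, and non-responsive (inactive) otherwise. Assay methods varied by source, often transient mammalian cell-line luciferase assays. Recorded details include cell line, G-protein, co-transfected protein and tags.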

OR4S2 (Homo sapiens) = target: T2, OR4S2 (Homo sapiens) (UniProt Q8NH73)
T2 sequence (whole entry): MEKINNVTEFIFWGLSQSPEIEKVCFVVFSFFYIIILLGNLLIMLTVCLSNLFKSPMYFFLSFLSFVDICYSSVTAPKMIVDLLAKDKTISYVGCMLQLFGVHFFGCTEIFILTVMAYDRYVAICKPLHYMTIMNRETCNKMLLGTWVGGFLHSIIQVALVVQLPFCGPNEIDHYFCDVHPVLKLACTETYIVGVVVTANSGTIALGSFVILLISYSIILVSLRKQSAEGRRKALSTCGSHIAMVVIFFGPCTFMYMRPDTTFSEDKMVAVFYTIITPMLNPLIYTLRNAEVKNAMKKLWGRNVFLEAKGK
Method in brief: as §1

OR4X1 (Homo sapiens) = target: T3, OR4X1 (Homo sapiens) (UniProt Q8NH49)
T3 sequence (whole entry): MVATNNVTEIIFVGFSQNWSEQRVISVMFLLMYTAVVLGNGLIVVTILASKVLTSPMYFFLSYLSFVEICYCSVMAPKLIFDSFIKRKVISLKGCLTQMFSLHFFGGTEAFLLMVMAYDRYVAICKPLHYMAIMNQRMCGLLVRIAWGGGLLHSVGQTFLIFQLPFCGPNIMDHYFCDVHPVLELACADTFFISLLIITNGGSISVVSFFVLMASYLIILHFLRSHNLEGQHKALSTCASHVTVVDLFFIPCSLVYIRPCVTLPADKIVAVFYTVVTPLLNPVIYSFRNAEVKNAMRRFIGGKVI
Method in brief: as §1

OR4X2 (Homo sapiens) = target: T4, OR4X2 (Homo sapiens) (UniProt Q8NGF9)
T4 sequence (whole entry): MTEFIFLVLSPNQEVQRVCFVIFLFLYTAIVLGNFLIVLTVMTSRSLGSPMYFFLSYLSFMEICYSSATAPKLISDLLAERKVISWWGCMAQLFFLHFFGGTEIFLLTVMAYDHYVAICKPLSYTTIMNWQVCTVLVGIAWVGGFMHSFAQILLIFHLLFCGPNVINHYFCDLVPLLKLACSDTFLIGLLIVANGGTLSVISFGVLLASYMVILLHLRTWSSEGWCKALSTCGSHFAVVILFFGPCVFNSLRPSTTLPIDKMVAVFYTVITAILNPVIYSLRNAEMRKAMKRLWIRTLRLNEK
Method in brief: as §1

OR51A2 (Homo sapiens) = target: T5, OR51A2 (Homo sapiens) (UniProt Q8NGJ7)
T5 sequence (whole entry): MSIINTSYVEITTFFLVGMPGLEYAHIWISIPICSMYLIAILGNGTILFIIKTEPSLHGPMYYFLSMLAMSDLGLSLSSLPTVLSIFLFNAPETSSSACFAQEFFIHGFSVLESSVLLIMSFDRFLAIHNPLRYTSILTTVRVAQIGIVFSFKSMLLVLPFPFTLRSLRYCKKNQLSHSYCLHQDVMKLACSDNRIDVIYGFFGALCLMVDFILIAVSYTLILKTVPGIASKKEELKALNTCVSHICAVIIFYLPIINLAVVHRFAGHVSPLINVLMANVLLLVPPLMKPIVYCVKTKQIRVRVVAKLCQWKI
Method in brief: as §1

OR51A4 (Homo sapiens) = target: T6, OR51A4 (Homo sapiens) (UniProt Q8NGJ6)
T6 sequence (whole entry): T5 sequence (whole entry) with G59E, T94I, S97N, S167N, P227L, E235Q, G267R, M288T, K289N, W311R
Method in brief: as §1

OR51A7 (Homo sapiens) = target: T7, OR51A7 (Homo sapiens) (UniProt Q8NH64)
T7 sequence (whole entry): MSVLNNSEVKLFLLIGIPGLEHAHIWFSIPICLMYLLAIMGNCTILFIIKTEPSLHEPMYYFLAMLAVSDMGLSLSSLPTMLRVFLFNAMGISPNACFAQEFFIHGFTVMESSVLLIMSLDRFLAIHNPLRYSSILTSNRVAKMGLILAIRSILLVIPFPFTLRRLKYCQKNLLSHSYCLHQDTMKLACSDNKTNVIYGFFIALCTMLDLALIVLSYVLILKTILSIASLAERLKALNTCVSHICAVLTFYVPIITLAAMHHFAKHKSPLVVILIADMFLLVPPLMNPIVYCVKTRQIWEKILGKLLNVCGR
Method in brief: as §1

OR51B2 (Homo sapiens) = target: T8, OR51B2 (Homo sapiens) (UniProt Q9Y5P1)
T8 sequence (whole entry): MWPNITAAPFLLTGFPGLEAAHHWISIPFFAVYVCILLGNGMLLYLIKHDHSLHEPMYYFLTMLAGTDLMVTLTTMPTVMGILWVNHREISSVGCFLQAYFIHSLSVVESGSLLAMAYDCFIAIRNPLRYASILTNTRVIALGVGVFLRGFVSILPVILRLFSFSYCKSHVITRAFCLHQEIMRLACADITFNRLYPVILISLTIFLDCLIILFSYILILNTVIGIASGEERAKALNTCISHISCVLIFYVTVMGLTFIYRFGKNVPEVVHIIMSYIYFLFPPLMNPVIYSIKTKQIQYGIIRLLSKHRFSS
Method in brief: as §1

OR51B4 (Homo sapiens) = target: T9, OR51B4 (Homo sapiens) (UniProt Q9Y5P0)
T9 sequence (whole entry): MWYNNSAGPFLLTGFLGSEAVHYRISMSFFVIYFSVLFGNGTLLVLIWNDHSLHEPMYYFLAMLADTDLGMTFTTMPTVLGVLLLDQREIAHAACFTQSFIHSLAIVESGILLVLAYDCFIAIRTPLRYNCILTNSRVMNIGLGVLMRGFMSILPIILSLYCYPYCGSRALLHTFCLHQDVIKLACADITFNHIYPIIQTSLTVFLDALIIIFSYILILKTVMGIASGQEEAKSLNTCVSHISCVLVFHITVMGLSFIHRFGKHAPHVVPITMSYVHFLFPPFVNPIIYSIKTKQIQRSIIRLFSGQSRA
Method in brief: as §1

OR51B6 (Homo sapiens) = target: T10, OR51B6 (Homo sapiens) (UniProt Q9H340)
T10 sequence (whole entry): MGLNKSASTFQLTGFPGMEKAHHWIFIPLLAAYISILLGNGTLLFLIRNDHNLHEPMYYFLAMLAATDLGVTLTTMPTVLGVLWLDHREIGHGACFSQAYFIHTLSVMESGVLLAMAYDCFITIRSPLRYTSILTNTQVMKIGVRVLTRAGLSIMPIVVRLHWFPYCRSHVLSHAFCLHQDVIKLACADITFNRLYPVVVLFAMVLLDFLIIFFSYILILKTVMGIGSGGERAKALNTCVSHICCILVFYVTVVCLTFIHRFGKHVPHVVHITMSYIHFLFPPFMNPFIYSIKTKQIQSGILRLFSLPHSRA
Method in brief: as §1

OR51D1 (Homo sapiens) = target: T11, OR51D1 (Homo sapiens) (UniProt Q8NGF3)
T11 sequence (whole entry): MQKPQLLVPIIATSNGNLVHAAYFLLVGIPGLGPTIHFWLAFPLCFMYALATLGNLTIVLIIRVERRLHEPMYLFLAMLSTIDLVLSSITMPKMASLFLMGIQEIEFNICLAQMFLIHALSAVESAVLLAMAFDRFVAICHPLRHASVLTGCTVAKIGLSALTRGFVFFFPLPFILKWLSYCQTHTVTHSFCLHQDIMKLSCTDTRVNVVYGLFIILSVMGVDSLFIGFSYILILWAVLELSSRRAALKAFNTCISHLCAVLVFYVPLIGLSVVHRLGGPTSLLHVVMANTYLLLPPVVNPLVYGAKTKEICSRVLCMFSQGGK
Method in brief: as §1

OR51E1 (Homo sapiens) = target: T12, OR51E1 (Homo sapiens) (UniProt Q8TCB6)
T12 sequence (whole entry): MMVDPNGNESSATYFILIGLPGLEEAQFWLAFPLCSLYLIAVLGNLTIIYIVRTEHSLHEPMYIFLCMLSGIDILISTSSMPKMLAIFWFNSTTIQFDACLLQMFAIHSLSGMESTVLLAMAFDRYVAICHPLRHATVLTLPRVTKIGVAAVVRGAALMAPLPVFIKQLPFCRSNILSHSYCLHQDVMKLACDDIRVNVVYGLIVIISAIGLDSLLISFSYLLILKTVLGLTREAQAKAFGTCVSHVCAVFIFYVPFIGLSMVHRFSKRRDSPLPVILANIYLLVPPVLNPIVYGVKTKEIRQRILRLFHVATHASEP
Method in brief: as §1

OR51E2 (Homo sapiens) = target: T13, OR51E2 (Homo sapiens) (UniProt Q9H255)
T13 sequence (whole entry): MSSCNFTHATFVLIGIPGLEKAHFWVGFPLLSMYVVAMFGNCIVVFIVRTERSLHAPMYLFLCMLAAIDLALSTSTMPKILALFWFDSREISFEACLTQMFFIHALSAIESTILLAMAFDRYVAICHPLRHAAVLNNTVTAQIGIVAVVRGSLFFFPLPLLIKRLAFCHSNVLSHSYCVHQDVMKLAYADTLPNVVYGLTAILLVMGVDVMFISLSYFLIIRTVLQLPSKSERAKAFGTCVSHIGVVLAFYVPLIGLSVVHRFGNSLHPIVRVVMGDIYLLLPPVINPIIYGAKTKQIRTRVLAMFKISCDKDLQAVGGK
Method in brief: as §1

OR51F2 (Homo sapiens) = target: T14, OR51F2 (Homo sapiens) (UniProt Q8NH61)
T14 sequence (whole entry): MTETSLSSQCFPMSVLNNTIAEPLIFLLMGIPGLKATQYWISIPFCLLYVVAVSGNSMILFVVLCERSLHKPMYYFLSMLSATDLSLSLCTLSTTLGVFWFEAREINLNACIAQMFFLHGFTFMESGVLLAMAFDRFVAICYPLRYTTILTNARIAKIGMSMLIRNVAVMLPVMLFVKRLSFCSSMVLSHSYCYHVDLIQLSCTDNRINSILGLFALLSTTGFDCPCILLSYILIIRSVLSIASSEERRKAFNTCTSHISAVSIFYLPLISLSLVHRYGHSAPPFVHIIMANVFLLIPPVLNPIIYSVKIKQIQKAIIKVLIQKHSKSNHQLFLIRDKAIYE
Method in brief: as §1

OR51G1 (Homo sapiens) = target: T15, OR51G1 (Homo sapiens) (UniProt Q8NGK1)
T15 sequence (whole entry): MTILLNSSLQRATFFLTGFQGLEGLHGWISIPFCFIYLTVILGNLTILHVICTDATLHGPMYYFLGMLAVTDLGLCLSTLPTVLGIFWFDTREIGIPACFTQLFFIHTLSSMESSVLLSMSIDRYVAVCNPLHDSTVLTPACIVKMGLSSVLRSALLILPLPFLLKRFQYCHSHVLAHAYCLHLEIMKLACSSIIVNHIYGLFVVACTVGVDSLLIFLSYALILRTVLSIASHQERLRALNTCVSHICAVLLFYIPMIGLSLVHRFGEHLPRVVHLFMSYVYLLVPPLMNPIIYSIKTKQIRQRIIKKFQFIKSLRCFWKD
Method in brief: as §1

OR51G2 (Homo sapiens) = target: T16, OR51G2 (Homo sapiens) (UniProt Q8NGK0)
T16 sequence (whole entry): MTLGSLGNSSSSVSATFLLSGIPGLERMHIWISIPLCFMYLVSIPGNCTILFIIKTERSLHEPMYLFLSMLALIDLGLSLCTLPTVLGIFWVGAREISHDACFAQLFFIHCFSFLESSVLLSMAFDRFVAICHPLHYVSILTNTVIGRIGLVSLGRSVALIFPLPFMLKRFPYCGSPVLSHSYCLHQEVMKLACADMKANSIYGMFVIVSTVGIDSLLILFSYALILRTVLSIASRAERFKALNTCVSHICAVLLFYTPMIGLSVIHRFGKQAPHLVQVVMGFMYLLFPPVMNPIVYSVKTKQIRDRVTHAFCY
Method in brief: as §1

OR51I1 (Homo sapiens) = target: T17, OR51I1 (Homo sapiens) (UniProt Q9H343)
T17 sequence (whole entry): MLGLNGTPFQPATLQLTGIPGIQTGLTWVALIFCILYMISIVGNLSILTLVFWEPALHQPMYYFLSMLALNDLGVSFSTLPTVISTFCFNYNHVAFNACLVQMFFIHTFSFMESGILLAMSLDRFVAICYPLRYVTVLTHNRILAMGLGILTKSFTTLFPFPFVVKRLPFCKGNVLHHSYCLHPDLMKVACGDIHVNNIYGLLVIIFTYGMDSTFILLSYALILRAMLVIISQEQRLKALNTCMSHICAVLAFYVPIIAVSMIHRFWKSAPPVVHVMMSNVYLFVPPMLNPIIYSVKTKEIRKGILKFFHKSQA
Method in brief: as §1

Measured: odorant receptor agonist call

Cc1cccc(C)c1C
inactive: OR51B5 (Homo sapiens)

CC(C=O)Cc1ccc(C(C)(C)C)cc1 (stereo not given)
inactive: OR51B5 (Homo sapiens)

CCC1OC(=O)C(O)=C1C (stereo not given)
inactive: all assays above

CCCCCCCCCCCCCCCC(=O)OC
inactive: OR51B5 (Homo sapiens)

CCC(O)CC
inactive: OR51B5 (Homo sapiens)

CCC(C)CO (stereo not given)
inactive: OR51B5 (Homo sapiens)

CCCCOCC(C)O (stereo not given)
inactive: OR51B5 (Homo sapiens)

CC1=C(O)C(=O)C(C)O1 (stereo not given)
inactive: all assays above
